Measured values taken from ChEMBL document CHEMBL3259728, “Design, synthesis and biological evaluation of some novel substituted quinazolines as antitumor agents” (2014).

Key:
Assay type in all cases: functional
SK-MEL-5 = assay: Growth inhibition of human SK-MEL-5 cells assessed as cell growth at 10^-8 M after 48 hrs by SRB assay; conditions: SK-MEL-5, 48 h, read-out: Activity
RPMI-8226 [1] = assay: Growth inhibition of human RPMI8226 cells assessed as cell growth at 10^-8 M after 48 hrs by SRB assay; conditions: RPMI-8226, 48 h, read-out: Activity
MCF7 = assay: Growth inhibition of human MCF7 cells assessed as cell growth at 10^-5 M after 48 hrs by SRB assay; conditions: MCF7, 48 h, read-out: Activity
[2] = Growth inhibition of human RXF393 cells assessed as cell growth at 10^-5 M after 48 hrs by SRB assay; conditions: RXF 393, 48 h, read-out: Activity
SNB-75 = assay: Growth inhibition of human SNB75 cells assessed as cell growth at 10^-5 M after 48 hrs by SRB assay; conditions: SNB-75, 48 h, read-out: Activity
K562 = assay: Growth inhibition of human K562 cells assessed as cell growth at 10^-5 M after 48 hrs by SRB assay; conditions: K562, 48 h, read-out: Activity
MDA-MB-231 = assay: Growth inhibition of human MDA-MB-231 cells assessed as cell growth at 10^-6 M after 48 hrs by SRB assay; conditions: MDA-MB-231, 48 h, read-out: Activity
CAKI-1 = assay: Growth inhibition of human CAKI-1 cells assessed as cell growth at 10^-6 M after 48 hrs by SRB assay; conditions: CAKI-1, 48 h, read-out: Activity
Summary of the method: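 Five-dose NCI panel protocol. Each dose (10^-4 to 10^-8 M, 10-fold steps) was given as 48 h continuous exposure, and protein was measured by SRB staining. Percentage growth at each level is [(Ti−Tz)/(C−Tz)]×100, where Tz is time-zero absorbance and C is untreated control.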

NCI-H23 = assay: Growth inhibition of human NCI-H23 cells assessed as cell growth at 10^-4 M after 48 hrs by SRB assay; conditions: NCI-H23, 48 h, read-out: Activity
HOP-62 [3] = assay: Growth inhibition of human HOP62 cells assessed as cell growth at 10^-4 M after 48 hrs by SRB assay; conditions: HOP-62, 48 h, read-out: Activity
[4] = Growth inhibition of human HCT15 cells assessed as cell growth at 10^-6 M after 48 hrs by SRB assay; conditions: HCT-15, 48 h, read-out: Activity
HCT-116 [5] = assay: Growth inhibition of human HCT116 cells assessed as cell growth at 10^-6 M after 48 hrs by SRB assay; conditions: HCT-116, 48 h, read-out: Activity
HCT-116 [6] = assay: Growth inhibition of human HCT116 cells assessed as cell growth at 10^-7 M after 48 hrs by SRB assay; conditions: HCT-116, 48 h, read-out: Activity
[7] = Cytotoxicity against human UACC257 cells after 48 hrs by SRB assay; conditions: UACC-257, 48 h
Summary of the method: (§1)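 NCI 60-cell-line panel, 48 h continuous exposure to five 10-fold dilutions from 10^-4 to 10^-8 M. SRB protein staining was read spectrophotometrically, with time-zero, untreated-control and treated absorbances. GI50, TGI and LC50 were derived from the percentage-growth formulas. Values outside the tested range are expressed as more or less than the maximum or minimum concentration.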

M14 = assay: Cytotoxicity against human M14 cells after 48 hrs by SRB assay; conditions: M14, 48 h
Summary of the method: (§2)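 NCI 60-cell-line panel of human tumour lines from nine cancer types. Continuous 48 h exposure at five 10-fold dilutions from 10^-4 to 10^-8 M, with 5-FU as positive control. SRB protein stain read spectrophotometrically at time zero, untreated control and each concentration. GI50, TGI and LC50 were derived from the [(Ti−Tz)/(C−Tz)]×100 growth relations, and out-of-range values are given as > or < the tested limits.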

SF-268 = assay: Cytotoxicity against human SF268 cells after 48 hrs by SRB assay; conditions: SF-268, 48 h; summary of the method: as §2
SW-620 = assay: Growth inhibition of human SW620 cells assessed as cell growth at 10^-6 M after 48 hrs by SRB assay; conditions: SW-620, 48 h, read-out: Activity
HT-29 = assay: Growth inhibition of human HT-29 cells assessed as cell growth at 10^-6 M after 48 hrs by SRB assay; conditions: HT-29, 48 h, read-out: Activity
T47D = assay: Cytotoxicity against human T47D cells after 48 hrs by SRB assay; summary of the method: as §1
RPMI-8226 [8] = assay: Growth inhibition of human RPMI8226 cells assessed as cell growth at 10^-6 M after 48 hrs by SRB assay; conditions: RPMI-8226, 48 h, read-out: Activity
[9] = Growth inhibition of human LOXIMVI cells assessed as cell growth at 10^-7 M after 48 hrs by SRB assay; conditions: LOX IMVI, read-out: Activity
U-251 = assay: Growth inhibition of human U251 cells assessed as cell growth at 10^-7 M after 48 hrs by SRB assay; conditions: U-251, 48 h, read-out: Activity
SNB-19 = assay: Growth inhibition of human SNB19 cells assessed as cell growth at 10^-7 M after 48 hrs by SRB assay; conditions: SNB-19, 48 h, read-out: Activity
SN12C = assay: Growth inhibition of human SN12C cells assessed as cell growth at 10^-8 M after 48 hrs by SRB assay; conditions: read-out: Activity
HOP-92 = assay: Cytotoxicity against human HOP92 cells after 48 hrs by SRB assay; conditions: HOP-92, 48 h; summary of the method: as §2
HOP-62 [10] = assay: Cytotoxicity against human HOP62 cells after 48 hrs by SRB assay; conditions: HOP-62, 48 h; summary of the method: as §2
[11] = Growth inhibition of human OVCAR5 cells assessed as cell growth at 10^-4 M after 48 hrs by SRB assay; conditions: OVCAR-5, 48 h, read-out: Activity
[12] = read-out: LC50 (the source's name)
[13] = read-out: pLC50 (the source's name) (converted)

## Cc1ccc(-c2nc3ccc(Cl)cc3c(=O)n2/N=C/c2ccccc2)cc1
SK-MEL-5
  growth at 0.01 µM: 94%
RPMI-8226 [1]
  growth at 0.01 µM: 95%
MCF7
  growth at 10 µM: 59%
[2]
  growth at 10 µM: 41%
SNB-75
  growth at 10 µM: 31%
K562
  growth at 10 µM: 72%
MDA-MB-231
  growth at 1 µM: 78%
CAKI-1
  growth at 1 µM: 77%
NCI-H23
  growth at 100 µM: 51%
HOP-62 [3]
  growth at 100 µM: -64%
[4]
  growth at 1 µM: 93%
HCT-116 [5]
  growth at 1 µM: 87%
HCT-116 [6]
  growth at 0.1 µM: 96%
[7]; read-out: GI50
  GI50: > 100 µM
[7]; [12]
  CC50: > 100 µM
[7]; read-out: TGI
  TGI: > 100 µM
[7]; read-out: pGI50 (converted)
  GI50: > 100 µM
[7]; [13]
  CC50: > 100 µM
[7]; read-out: pTGI
  TGI: > 100 µM
M14; read-out: GI50
  GI50: 56.2 µM
M14; [12]
  CC50: > 100 µM
M14; read-out: TGI
  TGI: > 100 µM
M14; read-out: pGI50 (converted)
  GI50: 56.2 µM
M14; [13]
  CC50: > 100 µM
M14; read-out: pTGI
  TGI: > 100 µM
SF-268; read-out: GI50
  GI50: 9.98 µM
SF-268; [12]
  CC50: > 100 µM
SF-268; read-out: TGI
  TGI: > 100 µM
SF-268; read-out: pGI50 (converted)
  GI50: 10 µM
SF-268; [13]
  CC50: > 100 µM
SF-268; read-out: pTGI
  TGI: > 100 µM
SW-620
  growth at 1 µM: 89%
HT-29
  growth at 1 µM: 94%
T47D; read-out: GI50
  GI50: 3.82 µM
T47D; [12]
  CC50: > 100 µM
T47D; read-out: TGI
  TGI: > 100 µM
T47D; read-out: pGI50 (converted)
  GI50: 3.8 µM
T47D; [13]
  CC50: > 100 µM
T47D; read-out: pTGI
  TGI: > 100 µM
RPMI-8226 [8]
  growth at 1 µM: 90%
[9]
  growth at 0.1 µM: 93%
U-251
  growth at 0.1 µM: 99%
SNB-19
  growth at 0.1 µM: 93%
SN12C
  growth at 0.01 µM: 104%
HOP-92; read-out: GI50
  GI50: 6.74 µM
HOP-92; [12]
  CC50: > 100 µM
HOP-92; read-out: TGI
  TGI: > 100 µM
HOP-92; read-out: pGI50 (converted)
  GI50: 6.76 µM
HOP-92; [13]
  CC50: > 100 µM
HOP-92; read-out: pTGI
  TGI: > 100 µM
HOP-62 [10]; read-out: GI50
  GI50: 1.98 µM
HOP-62 [10]; [12]
  CC50: 31.8 µM
HOP-62 [10]; read-out: TGI
  TGI: 5.09 µM
HOP-62 [10]; read-out: pGI50 (converted)
  GI50: 2 µM
HOP-62 [10]; [13]
  CC50: 31.6 µM
HOP-62 [10]; read-out: pTGI (converted)
  TGI: 5.13 µM
[11]
  growth at 100 µM: 61%
